Reference: ChEMBL document CHEMBL1125311, “Inhibition of human leukocyte elastase. 4. Selection of a substituted cephalosporin (L-658,758) as a topical aerosol” (J Med Chem, 1992)
One block for each compound: values may come before it.

Assays:
[1] = Half-life value of the compound.; type: ADME
Outline: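 Chemical stability: compound dissolved at 1 mg/mL in 0.5 M MOPS, pH 8.0, held at 25 °C in capped vial; aliquots quenched in 2% aqueous TFA and analysed by reverse-phase HPLC over one to two half-lives. Peak areas fit to first-order decay F(t)=A/2^(t/t1/2) to give t1/2.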

[2] = biological target: T1, Neutrophil elastase (Homo sapiens) (UniProt P08246)
T1 sequence (whole entry): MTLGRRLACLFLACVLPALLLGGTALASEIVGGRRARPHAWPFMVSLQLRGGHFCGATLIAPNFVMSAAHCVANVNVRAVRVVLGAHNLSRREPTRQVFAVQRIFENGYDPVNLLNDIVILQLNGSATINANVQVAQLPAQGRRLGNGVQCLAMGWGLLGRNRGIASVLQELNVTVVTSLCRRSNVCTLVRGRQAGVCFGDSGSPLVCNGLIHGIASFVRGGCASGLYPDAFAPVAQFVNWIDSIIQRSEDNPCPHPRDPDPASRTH

Cricetinae gen. sp. [3] = test: Compound was evaluated in vivo for inhibition of HLE-induced hemorrhage in hamster lung at 30microg, 30 min after administration prior to HLE; type: functional, Cricetulus griseus
Outline: (§1)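 Hamster, intratracheal dosing of compound (per animal) 30 min before IT instillation of 50 μg HLE (50 units in Experimental); hemorrhage read 3 h later: lungs lavaged with saline, hemoglobin in lavage measured at 414 nm. Percent inhibition from drug-treated vs vehicle-treated hemorrhage; three animals per dose and time. Titration at 100, 30, 10, 3 μg/animal gives ED50.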

Cricetinae gen. sp. [4] = test: Compound was evaluated in vivo for inhibition of HLE-induced hemorrhage in hamster lung at 100 microg, 30 min after administration prior to HLE; type: functional, Cricetulus griseus; outline: as §1
Cricetinae gen. sp. [5] = test: Compound was evaluated in vivo for inhibition of HLE-induced hemorrhage in hamster lung at 10microg, 30 min after administration prior to HLE; type: functional, Cricetulus griseus; outline: as §1
Cricetinae gen. sp. [6] = test: Compound was evaluated in vivo for inhibition of HLE-induced hemorrhage in hamster lung at 100 microg 5 min after administration; type: functional, Cricetulus griseus
Cricetinae gen. sp. [7] = test: Compound was evaluated in vivo for inhibition of HLE-induced hemorrhage in hamster lung at 400 microg, 30 min after administration; type: functional, Cricetulus griseus
Neutrophil elastase = biological target: T2, Neutrophil elastase (Homo sapiens, UniProt P08246); test: In vitro inhibitory activity against human leukocyte elastase
T2 sequence (P08246 whole entry): T1 sequence (whole entry)

Cricetinae gen. sp. [8] = test: Compound was evaluated in vivo for inhibition of HLE-induced hemorrhage in hamster lung at 200 microg, 2 hr after administration prior to HLE; type: functional, Cricetulus griseus
Outline: (§2)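 Hamster duration protocol: 200 μg/animal given intratracheally 60, 120, 180 or 240 min before IT HLE instillation; hemorrhage scored after 3 h as hemoglobin (414 nm) in saline lung lavage, relative to vehicle-treated animals; three animals per point. T50 taken as time at which 50% inhibition is still obtained.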

Cricetinae gen. sp. [9] = test: Compound was evaluated in vivo for inhibition of HLE-induced hemorrhage in hamster lung at 200 microg, 3h after administration prior to HLE; type: functional, Cricetulus griseus; outline: as §2
Cricetinae gen. sp. [10] = test: Compound was evaluated in vivo for inhibition of HLE-induced hemorrhage in hamster lung at 200 microg, 1 hr after administration prior to HLE; type: functional, Cricetulus griseus; outline: as §2
Cricetinae gen. sp. [11] = test: Compound was evaluated in vivo for inhibition of HLE-induced hemorrhage in hamster lung at 200 microg, 4 hr after administration prior to HLE; type: functional, Cricetulus griseus; outline: as §2
Cricetinae gen. sp. [12] = test: Compound was evaluated in vivo for inhibition of HLE-induced hemorrhage in hamster lung at 10 microg, 30 min after administration prior to HLE; type: functional, Cricetulus griseus; outline: as §1
Cricetinae gen. sp. [13] = test: Compound was evaluated in vivo for inhibition of HLE-induced hemorrhage in hamster lung at 30 microg, 30 min after administration prior to HLE; type: functional, Cricetulus griseus; outline: as §1
Cricetinae gen. sp. [14] = test: Compound was evaluated in vivo for inhibition of HLE-induced hemorrhage in hamster lung at 200 microg 1 hr after administration prior to HLE; type: functional, Cricetulus griseus; outline: as §2
Cricetinae gen. sp. [15] = test: Compound was evaluated in vivo for inhibition of HLE-induced hemorrhage in hamster lung at 200 microg 2 hr after administration prior to HLE; type: functional, Cricetulus griseus; outline: as §2
Cricetinae gen. sp. [16] = test: Compound was evaluated in vivo for inhibition of HLE-induced hemorrhage in hamster lung at 200 microg 3h after administration prior to HLE; type: functional, Cricetulus griseus; outline: as §2
Cricetinae gen. sp. [17] = test: Compound was evaluated in vivo for inhibition of HLE-induced hemorrhage in hamster lung at 200 microg 4 hr after administration prior to HLE; type: functional, Cricetulus griseus; outline: as §2
Cricetinae gen. sp. [18] = test: Compound was evaluated in vivo for inhibition of HLE-induced hemorrhage in hamster lung at 100 microg 30 min after administration; type: functional, Cricetulus griseus; outline: as §1
Cricetinae gen. sp. [19] = test: Compound was evaluated in vivo for inhibition of HLE-induced hemorrhage in hamster lung at 100 microg 90 min after administration; type: functional, Cricetulus griseus
Cricetinae gen. sp. [20] = test: Compound was evaluated in vivo for inhibition of HLE-induced hemorrhage in hamster lung at 100 microg, 30 min after administration; type: functional, Cricetulus griseus; outline: as §1
Cricetinae gen. sp. [21] = test: Compound was evaluated in vivo for inhibition of HLE-induced hemorrhage in hamster lung at 3 microg, 30 min after administration prior to HLE; type: functional, Cricetulus griseus; outline: as §1
Cricetinae gen. sp. [22] = test: Compound was evaluated in vivo for inhibition of HLE-induced hemorrhage in hamster lung at 30 microg, 30 min after administration prior to HLE

- half-life [1]: 8 h
- k obs / 1 [2]: 1400 M⁻¹ s⁻¹
SMILES: CO[C@H]1C(=O)N2C(C(=O)N(C)CC(=O)O)=C(COC(C)=O)C(C)S(=O)(=O)[C@H]12 (some centres not stated)

- half-life [1]: 5 h
SMILES: CO[C@H]1C(=O)N2C(C(=O)OCc3ccc(C(=O)O)cc3)=C(COC(C)=O)CS(=O)(=O)[C@H]12
- Inhibition (Cricetinae gen. sp. [6]): 98%

- k obs / 1 [2]: 2200 M⁻¹ s⁻¹
SMILES: CO[C@H]1C(=O)N2C(C(=O)NC(C)(C)C)=C(COC(C)=O)CS(=O)(=O)[C@H]12
- Inhibition (Cricetinae gen. sp. [7]): -5%

- k obs / 1 [2]: 1900 M⁻¹ s⁻¹
SMILES: CO[C@H]1C(=O)N2C(C(=O)N3CCC(C(=O)O)C3)=C(COC(C)=O)CS(=O)(=O)[C@H]12 (some centres not stated)

- k obs / 1 [2]: 8600 M⁻¹ s⁻¹
SMILES: CO[C@H]1C(=O)N2C(C(=O)OC(C)(C)C)=C(CSc3nc(=O)c(=O)[nH]n3C)CS(=O)(=O)[C@H]12
- Inhibition (Cricetinae gen. sp. [18]): 90%
- Inhibition (Cricetinae gen. sp. [19]): 18%

The remaining lines, values behind:

SMILES: CO[C@H]1C(=O)N2C(C(=O)N(C)CC(=O)O)=C(CSc3nnnn3C)CS(=O)(=O)[C@H]12
- k obs / 1 [2]: 600 M⁻¹ s⁻¹

SMILES: CO[C@H]1C(=O)N2C(C(=O)N(C)CC(=O)N(C)CCC(=O)O)=C(COC(C)=O)CS(=O)(=O)[C@H]12
- Inhibition (Cricetinae gen. sp. [3]): 77%
- Inhibition (Cricetinae gen. sp. [4]): 86%
- Inhibition (Cricetinae gen. sp. [5]): 35%
- k obs / 1 [2]: 700 M⁻¹ s⁻¹

SMILES: CO[C@H]1C(=O)N2C(C(=O)N(C)Cc3ccccc3)=C(COC(=O)c3ccc(C(=O)O)cc3)CS(=O)(=O)[C@H]12
- k obs / 1 [2]: 10000 M⁻¹ s⁻¹

SMILES: CO[C@H]1C(=O)N2C(C(=O)N(CC(=O)O)Cc3ccccc3)=C(COC(C)=O)CS(=O)(=O)[C@H]12
- Ki (Neutrophil elastase): 6.1 µM
- Inhibition (Cricetinae gen. sp. [3]): 30%
- Inhibition (Cricetinae gen. sp. [4]): 42%

SMILES: CO[C@H]1C(=O)N2C(C(=O)N(C)CC(=O)O)=C(COC(=O)c3ccccc3)CS(=O)(=O)[C@H]12
- Inhibition (Cricetinae gen. sp. [8]): 58%
- Inhibition (Cricetinae gen. sp. [9]): 38%
- Inhibition (Cricetinae gen. sp. [10]): 88%
- Inhibition (Cricetinae gen. sp. [11]): 5%
- Inhibition (Cricetinae gen. sp. [3]): 58%
- Inhibition (Cricetinae gen. sp. [4]): 87%
- k obs / 1 [2]: 600 M⁻¹ s⁻¹

SMILES: CO[C@H]1C(=O)N2C(C(=O)N(C)[C@H](C)C(=O)O)=C(COC(C)=O)CS(=O)(=O)[C@H]12
- Inhibition (Cricetinae gen. sp. [12]): 29%
- Inhibition (Cricetinae gen. sp. [13]): 90%
- Inhibition (Cricetinae gen. sp. [4]): 97%
- k obs / 1 [2]: 900 M⁻¹ s⁻¹

SMILES: CC[C@H]1C(=O)N2C(C(=O)N(C)CC(=O)O)=C(COC(=O)c3ccc(C(=O)O)cc3)CS(=O)(=O)[C@H]12
- Inhibition (Cricetinae gen. sp. [8]): 59%
- Inhibition (Cricetinae gen. sp. [9]): 57%
- Inhibition (Cricetinae gen. sp. [10]): 84%
- k obs / 1 [2]: 100 M⁻¹ s⁻¹

SMILES: CO[C@H]1C(=O)N2C(C(=O)N(C)CCC(=O)O)=C(COC(C)=O)CS(=O)(=O)[C@H]12
- half-life [1]: 24 h
- Inhibition (Cricetinae gen. sp. [14]): 80%
- Inhibition (Cricetinae gen. sp. [15]): 39%
- Inhibition (Cricetinae gen. sp. [16]): -1%
- Inhibition (Cricetinae gen. sp. [17]): 33%
- k obs / 1 [2]: 500 M⁻¹ s⁻¹

SMILES: CO[C@H]1C(=O)N2C(C(=O)N3CCOCC3)=C(COC(C)=O)CS(=O)(=O)[C@H]12
- half-life [1]: 13 h
- Inhibition (Cricetinae gen. sp. [20]): -21%
- k obs / 1 [2]: 35200 M⁻¹ s⁻¹

SMILES: CO[C@H]1C(=O)N2C(C(=O)N(C)[C@@H](C)C(=O)O)=C(COC(C)=O)CS(=O)(=O)[C@H]12
- Inhibition (Cricetinae gen. sp. [8]): 81%
- Inhibition (Cricetinae gen. sp. [9]): 47%
- Inhibition (Cricetinae gen. sp. [10]): 94%
- Inhibition (Cricetinae gen. sp. [12]): 78%
- Inhibition (Cricetinae gen. sp. [11]): 21%
- Inhibition (Cricetinae gen. sp. [21]): 50%
- Inhibition (Cricetinae gen. sp. [4]): 96%
- k obs / 1 [2]: 500 M⁻¹ s⁻¹
- Inhibition (Cricetinae gen. sp. [22]): 89%
